Test results reported in ChEMBL document CHEMBL1157464, “1-[(3-Aryloxy-3-aryl)propyl]-1H-imidazoles, new imidazoles with potent activity against Candida albicans and dermatophytes. Synthesis, structure-activity relationship, and molecular modeling studies” (J Med Chem, 2008).
≈ marks a conversion by molar mass, not a printed value.

Key:
Candida albicans [1] = test: Antifungal activity against Candida albicans ATCC 10261 at 35 degC after 48 hrs by broth microdilution test; type: functional; conditions: Candida albicans, ATCC 10261, 48 h; for MIC: read-out: MIC; for MIC50: read-out: MIC50; for MIC90: read-out: MIC90
Summary of the method: (§1)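 Broth microdilution per NCCLS M27-A2. Stocks in 100% DMSO, diluted in RPMI 1640 with 0.165 M MOPS at pH 7.0; final range 0.25–128 µg/mL. Inoculum 1000–5000 cells/mL from SDA subcultures. […] C. parapsilosis ATCC22019 served as QC strain.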

Arthrodermataceae [2] = test: Antifungal activity against dermatophytes at 28 degC after 5 days by broth microdilution test; conditions: for MFC: Arthrodermataceae
Candida parapsilosis = test: Antifungal activity against Candida parapsilosis ATCC 22019 at 35 degC after 48 hrs by broth microdilution test; type: functional; conditions: Lodderomyces parapsilosis, ATCC 22019, 48 h; for MFC: read-out: MFC; for MIC: read-out: MIC; summary of the method: as §1
Candida albicans [3] = test: Antifungal activity against Candida albicans ATCC 10261 at 35 degC after 48 to 96 hrs by broth microdilution test; type: functional; conditions: for MFC: Candida albicans, ATCC 10261, read-out: MFC
Summary of the method: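 Minimal fungicidal concentration for Candida. […] MFC is the lowest concentration allowing fewer than two colonies (99% killing).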

Arthrodermataceae [4] = test: Antifungal activity against dermatophytes at 28 degC after 7 days by broth microdilution test; type: functional; conditions: 168 h
Summary of the method: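 Ten clinical isolates (two M. canis, five M. gypseum, three T. mentagrophytes) tested by NCCLS M38-A broth microdilution in MOPS-buffered RPMI 1640, pH 7.0, over 0.25–128 µg/mL. Conidial/hyphal suspension from PDA slants (28 °C, 7 days) adjusted to 65–70% transmittance at OD530, then diluted 1:50.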

Arthrodermataceae [5] = test: Antifungal activity against dermatophytes at 28 degC after 48 to 96 hrs by broth microdilution test

SMILES | MIC (Candida albicans [1]) [µg/mL] | MIC50 (Candida albicans [1]) [µg/mL] | MIC90 (Candida albicans [1]) [µg/mL] | MIC (Candida parapsilosis) [µg/mL] | MIC (Arthrodermataceae [4]) [µg/mL] | MIC50 (Arthrodermataceae [4]) [µg/mL] | MIC90 (Arthrodermataceae [4]) [µg/mL] | MFC90 (Arthrodermataceae [2]) [µg/mL] | MFC (Arthrodermataceae [2]) [µg/mL] | MFC (Candida parapsilosis) [µg/mL] | MFC50 (Candida albicans [3]) [µg/mL] | MFC90 (Candida albicans [3]) [µg/mL] | MFC (Candida albicans [3]) [µg/mL] | MFC50 (Arthrodermataceae [5]) [µg/mL]
Fc1ccc(C(CCn2ccnc2)Oc2c(Cl)cccc2Cl)cc1 (configuration not stated) | 36.1 (≈ 98.8 µM) | 8 (≈ 21.9 µM) | 64 (≈ 175 µM) | 4 (≈ 11 µM) | 6.4 (≈ 17.5 µM) | 8 (≈ 21.9 µM) | 8 (≈ 21.9 µM) | 16 (≈ 43.8 µM) | 15 (≈ 41.1 µM) | 32 (≈ 87.6 µM) | 32 (≈ 87.6 µM) | 128 (≈ 350 µM) | 78.9 (≈ 216 µM) | 16 (≈ 43.8 µM)
Fc1ccc(C(CCn2ccnc2)Oc2ccccc2)cc1 (configuration not stated) | 32.1 (≈ 108 µM) | 32 (≈ 108 µM) | 64 (≈ 216 µM) | 8 (≈ 27 µM) | 16.1 (≈ 54.3 µM) | 16 (≈ 54 µM) | 16 (≈ 54 µM) | 32 (≈ 108 µM) | 28.5 (≈ 96.2 µM) | 32 (≈ 108 µM) | 64 (≈ 216 µM) | 64 (≈ 216 µM) | 57.6 (≈ 194 µM) | 32 (≈ 108 µM)
Cc1ccc(C(CCn2ccnc2)Oc2ccccc2)cc1 (configuration not stated) | 20.3 (≈ 69.4 µM) | 16 (≈ 54.7 µM) | 32 (≈ 109 µM) | 4 (≈ 13.7 µM) | – | – | – | – | – | 32 (≈ 109 µM) | 32 (≈ 109 µM) | 64 (≈ 219 µM) | 38.4 (≈ 131 µM) | –
Cc1ccc(C(CCn2ccnc2)Oc2ccc(C(C)(C)C)cc2)cc1 (configuration not stated) | 52.1 (≈ 150 µM) | 64 (≈ 184 µM) | 64 (≈ 184 µM) | 8 (≈ 23 µM) | 11.2 (≈ 32.1 µM) | 8 (≈ 23 µM) | 16 (≈ 45.9 µM) | 16 (≈ 45.9 µM) | 14.4 (≈ 41.3 µM) | 16 (≈ 45.9 µM) | 64 (≈ 184 µM) | 64 (≈ 184 µM) | 58 (≈ 166 µM) | 16 (≈ 45.9 µM)
O=[N+]([O-])O.c1ccc(C(OCCn2ccnc2)c2ccccc2)cc1 | 78.1 | 64 | 128 | 32 | – | – | – | – | – | 64 | 128 | >256 | 230 | –
Clc1ccc(C(OCCn2ccnc2)c2ccccc2)c(Cl)c1.O=[N+]([O-])O (configuration not stated) | 46.1 | 32 | 64 | 16 | 7 | 8 | 8 | 8 | 7.5 | 32 | 128 | >256 | 158 | 8

Now from value to molecule, other results behind:

MIC (Candida albicans [1]) [µg/mL] | MIC50 (Candida albicans [1]) [µg/mL] | MIC90 (Candida albicans [1]) [µg/mL] | MIC (Candida parapsilosis) [µg/mL] | MIC (Arthrodermataceae [4]) [µg/mL] | MIC50 (Arthrodermataceae [4]) [µg/mL] | MIC90 (Arthrodermataceae [4]) [µg/mL] | SMILES | MFC90 (Arthrodermataceae [2]) [µg/mL] | MFC (Arthrodermataceae [2]) [µg/mL] | MFC (Candida parapsilosis) [µg/mL] | MFC50 (Candida albicans [3]) [µg/mL] | MFC90 (Candida albicans [3]) [µg/mL] | MFC (Candida albicans [3]) [µg/mL] | MFC50 (Arthrodermataceae [5]) [µg/mL]
60.2 (≈ 152 µM) | 64 (≈ 162 µM) | 64 (≈ 162 µM) | 4 (≈ 10.1 µM) | 7 (≈ 17.7 µM) | 8 (≈ 20.2 µM) | 8 (≈ 20.2 µM) | Clc1ccc(C(CCn2ccnc2)OCc2ccc(Cl)cc2Cl)cc1 (configuration not stated) | 16 (≈ 40.4 µM) | 17.3 (≈ 43.7 µM) | 32 (≈ 80.9 µM) | 64 (≈ 162 µM) | 64 (≈ 162 µM) | 62 (≈ 157 µM) | 16 (≈ 40.4 µM)
13.5 (≈ 39.6 µM) | 16 (≈ 46.9 µM) | 16 (≈ 46.9 µM) | 8 (≈ 23.5 µM) | 32.5 (≈ 95.3 µM) | 32 (≈ 93.9 µM) | 32 (≈ 93.9 µM) | Cc1ccc(OC(CCn2ccnc2)c2ccc(Cl)cc2)c(C)c1 (configuration not stated) | 64 (≈ 188 µM) | 58 (≈ 170 µM) | 32 (≈ 93.9 µM) | 32 (≈ 93.9 µM) | 32 (≈ 93.9 µM) | 28 (≈ 82.1 µM) | 64 (≈ 188 µM)
16 (≈ 46.9 µM) | 16 (≈ 46.9 µM) | 16 (≈ 46.9 µM) | 4 (≈ 11.7 µM) | – | – | – | Cc1ccc(C(CCn2ccnc2)Oc2ccc(Cl)cc2C)cc1 (configuration not stated) | – | – | 16 (≈ 46.9 µM) | 64 (≈ 188 µM) | 64 (≈ 188 µM) | 58 (≈ 170 µM) | –
> 128 | > 128 | > 128 | 32 (≈ 88.3 µM) | 17.6 (≈ 48.6 µM) | 16 (≈ 44.2 µM) | 32 (≈ 88.3 µM) | Cc1ccc(C(CCn2cncn2)Oc2ccc(Cl)cc2Cl)cc1 (configuration not stated) | >128 | 122 (≈ 336 µM) | 64 (≈ 177 µM) | >128 | >128 | > 128 | 32 (≈ 88.3 µM)
> 128 | > 128 | > 128 | 32 (≈ 83.6 µM) | 10.4 (≈ 27.2 µM) | 8 (≈ 20.9 µM) | 16 (≈ 41.8 µM) | Clc1ccc(C(CCn2cncn2)Oc2ccc(Cl)cc2Cl)cc1 (configuration not stated) | >128 | 138 (≈ 360 µM) | 64 (≈ 167 µM) | >128 | >128 | > 128 | 32 (≈ 83.6 µM)
51 (≈ 123 µM) | 64 (≈ 154 µM) | 64 (≈ 154 µM) | 8 (≈ 19.2 µM) | – | – | – | Clc1ccc(OC(CCn2ccnc2)c2ccc(Cl)cc2Cl)c(Cl)c1 (configuration not stated) | – | – | 64 (≈ 154 µM) | 64 (≈ 154 µM) | 64 (≈ 154 µM) | 64 (≈ 154 µM) | –
34.4 | 32 | 64 | 16 | – | – | – | Clc1ccc(C(OCCn2ccnc2)c2ccc(Cl)cc2Cl)cc1.O=[N+]([O-])O (configuration not stated) | – | – | 32 | 128 | 256 | 145 | –
